Measured values gathered from unrelated publications.
Compare with care: the assays were run in different laboratories.
Target: Adenosine receptor A1 (ADORA1, Homo sapiens, UniProt P30542)
Sequence (P30542 1-326, as in one of the studies): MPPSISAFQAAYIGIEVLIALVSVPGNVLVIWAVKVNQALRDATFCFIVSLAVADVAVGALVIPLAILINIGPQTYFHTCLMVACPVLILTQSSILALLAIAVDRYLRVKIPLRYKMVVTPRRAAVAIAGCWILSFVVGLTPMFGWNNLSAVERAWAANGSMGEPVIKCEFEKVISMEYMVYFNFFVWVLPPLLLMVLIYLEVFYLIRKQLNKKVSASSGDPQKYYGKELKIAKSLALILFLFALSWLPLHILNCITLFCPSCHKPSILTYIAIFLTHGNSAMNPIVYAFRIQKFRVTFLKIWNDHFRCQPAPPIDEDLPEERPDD

O=C(Nc1ccc(S(=O)(=O)N2CCC(Cl)CC2)cc1)c1ccc([N+](=O)[O-])o1
inhibition (ligand displacement; radioligand; 10 µM): 12%

Oc1cccc(Nc2nc(-c3ccc(F)cc3F)cs2)c1
inhibition (cell-free assay; 10 µM): 46.5%

Cn1c(=O)[nH]c2nc[nH]c2c1=O
inhibition (ligand displacement; radioligand; 30 µM; cell membranes): 78%

CNc1nc(Cl)nc2c1ncn2[C@@H]1OC[C@@H](O)[C@H]1O
inhibition (ligand displacement; radioligand; 10 µM; cell membranes): < 10%

CNC(=O)[C@@]12C[C@@H]1[C@@H](n1cnc3c(NC)nc(C#C[c-]4cccc4)nc31)[C@H](O)[C@@H]2O.[Fe+2].c1cc[cH-]c1
inhibition (ligand displacement; radioligand; 10 µM; cell membranes): 25%

Ic1cccc2cnccc12
inhibition (ligand displacement; radioligand; 10 µM): -5%

CNc1ncnc2c1ncn2[C@@H]1OC[C@@H](O)[C@H]1O
inhibition (ligand displacement; radioligand; 10 µM; cell membranes): < 10%

O=C(c1ccc(Cl)cc1)N(Cc1ccccc1)C1CCCCC1
inhibition (cell-free assay; 10 µM): 1.7%

C=CN1CCCn2c1nc1c2c(=O)n(C)c(=O)n1C
inhibition (ligand displacement; radioligand; 10 µM; cell membranes): 21%

O[C@@H]1[C@H](O)CO[C@H]1n1cnc2c(NCc3cccc(F)c3)ncnc21
inhibition (ligand displacement; radioligand; 10 µM; cell membranes): 16%

O=C1N=C(N2CCCCN2)S/C1=C\c1ccc(F)cc1O
inhibition (ligand displacement; radioligand; 10 µM): < 10%
